One series relates to PSN-1 cells. In words: Apoptosis in vitro assay. The format is cell-based. Conditions: for apoptosis, single agent: VE-822 80 nM or gemcitabine 10 nM, 48 h after XRT time point. The procedure, abridged: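 For PSN-1 cells, gemcitabine (10 nM) was given 24 h pre-XRT, then replaced with fresh medium. […] Cells were analysed at 48 h post-XRT by Annexin V-FITC/PI flow cytometry to separate early apoptotic from necrotic cells.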

For the next series, the system named is PSN-1 xenografts. In words: Tumor growth delay, PSN-1 xenografts. It is filed as in vivo, mice. The procedure, abridged: (§1)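 Female Balb/c nude mice were inoculated s.c. with 10^6 cells in serum-free medium plus Matrigel and randomized at ~80 mm3 (day 0). […] Tumor volume was tracked to 600 mm3 (TV600); n=4–5.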
The subject of series [1] is tumor xenograft vessel density. The series is described as follows: Tumor vessel density. It is filed as in vivo, mice. In a few lines: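 Frozen xenograft tumors were cut into 10-μm sections, treated with 0.3% H2O2 for 20 min, then blocked in TNB for 30 min. Sections were stained 1 h with rat anti-mouse CD31 (1:50), then anti-rat […]. Vessels per field were counted in five random viable 10× fields per tumor, n=4–5 tumors per group.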

The target in series [2] is T1, ATM (Homo sapiens, UniProt Q13315). The series is described as follows: Biochemical inhibition of ATR and related kinases.
T1 sequence (Q13315 whole entry, species assumed): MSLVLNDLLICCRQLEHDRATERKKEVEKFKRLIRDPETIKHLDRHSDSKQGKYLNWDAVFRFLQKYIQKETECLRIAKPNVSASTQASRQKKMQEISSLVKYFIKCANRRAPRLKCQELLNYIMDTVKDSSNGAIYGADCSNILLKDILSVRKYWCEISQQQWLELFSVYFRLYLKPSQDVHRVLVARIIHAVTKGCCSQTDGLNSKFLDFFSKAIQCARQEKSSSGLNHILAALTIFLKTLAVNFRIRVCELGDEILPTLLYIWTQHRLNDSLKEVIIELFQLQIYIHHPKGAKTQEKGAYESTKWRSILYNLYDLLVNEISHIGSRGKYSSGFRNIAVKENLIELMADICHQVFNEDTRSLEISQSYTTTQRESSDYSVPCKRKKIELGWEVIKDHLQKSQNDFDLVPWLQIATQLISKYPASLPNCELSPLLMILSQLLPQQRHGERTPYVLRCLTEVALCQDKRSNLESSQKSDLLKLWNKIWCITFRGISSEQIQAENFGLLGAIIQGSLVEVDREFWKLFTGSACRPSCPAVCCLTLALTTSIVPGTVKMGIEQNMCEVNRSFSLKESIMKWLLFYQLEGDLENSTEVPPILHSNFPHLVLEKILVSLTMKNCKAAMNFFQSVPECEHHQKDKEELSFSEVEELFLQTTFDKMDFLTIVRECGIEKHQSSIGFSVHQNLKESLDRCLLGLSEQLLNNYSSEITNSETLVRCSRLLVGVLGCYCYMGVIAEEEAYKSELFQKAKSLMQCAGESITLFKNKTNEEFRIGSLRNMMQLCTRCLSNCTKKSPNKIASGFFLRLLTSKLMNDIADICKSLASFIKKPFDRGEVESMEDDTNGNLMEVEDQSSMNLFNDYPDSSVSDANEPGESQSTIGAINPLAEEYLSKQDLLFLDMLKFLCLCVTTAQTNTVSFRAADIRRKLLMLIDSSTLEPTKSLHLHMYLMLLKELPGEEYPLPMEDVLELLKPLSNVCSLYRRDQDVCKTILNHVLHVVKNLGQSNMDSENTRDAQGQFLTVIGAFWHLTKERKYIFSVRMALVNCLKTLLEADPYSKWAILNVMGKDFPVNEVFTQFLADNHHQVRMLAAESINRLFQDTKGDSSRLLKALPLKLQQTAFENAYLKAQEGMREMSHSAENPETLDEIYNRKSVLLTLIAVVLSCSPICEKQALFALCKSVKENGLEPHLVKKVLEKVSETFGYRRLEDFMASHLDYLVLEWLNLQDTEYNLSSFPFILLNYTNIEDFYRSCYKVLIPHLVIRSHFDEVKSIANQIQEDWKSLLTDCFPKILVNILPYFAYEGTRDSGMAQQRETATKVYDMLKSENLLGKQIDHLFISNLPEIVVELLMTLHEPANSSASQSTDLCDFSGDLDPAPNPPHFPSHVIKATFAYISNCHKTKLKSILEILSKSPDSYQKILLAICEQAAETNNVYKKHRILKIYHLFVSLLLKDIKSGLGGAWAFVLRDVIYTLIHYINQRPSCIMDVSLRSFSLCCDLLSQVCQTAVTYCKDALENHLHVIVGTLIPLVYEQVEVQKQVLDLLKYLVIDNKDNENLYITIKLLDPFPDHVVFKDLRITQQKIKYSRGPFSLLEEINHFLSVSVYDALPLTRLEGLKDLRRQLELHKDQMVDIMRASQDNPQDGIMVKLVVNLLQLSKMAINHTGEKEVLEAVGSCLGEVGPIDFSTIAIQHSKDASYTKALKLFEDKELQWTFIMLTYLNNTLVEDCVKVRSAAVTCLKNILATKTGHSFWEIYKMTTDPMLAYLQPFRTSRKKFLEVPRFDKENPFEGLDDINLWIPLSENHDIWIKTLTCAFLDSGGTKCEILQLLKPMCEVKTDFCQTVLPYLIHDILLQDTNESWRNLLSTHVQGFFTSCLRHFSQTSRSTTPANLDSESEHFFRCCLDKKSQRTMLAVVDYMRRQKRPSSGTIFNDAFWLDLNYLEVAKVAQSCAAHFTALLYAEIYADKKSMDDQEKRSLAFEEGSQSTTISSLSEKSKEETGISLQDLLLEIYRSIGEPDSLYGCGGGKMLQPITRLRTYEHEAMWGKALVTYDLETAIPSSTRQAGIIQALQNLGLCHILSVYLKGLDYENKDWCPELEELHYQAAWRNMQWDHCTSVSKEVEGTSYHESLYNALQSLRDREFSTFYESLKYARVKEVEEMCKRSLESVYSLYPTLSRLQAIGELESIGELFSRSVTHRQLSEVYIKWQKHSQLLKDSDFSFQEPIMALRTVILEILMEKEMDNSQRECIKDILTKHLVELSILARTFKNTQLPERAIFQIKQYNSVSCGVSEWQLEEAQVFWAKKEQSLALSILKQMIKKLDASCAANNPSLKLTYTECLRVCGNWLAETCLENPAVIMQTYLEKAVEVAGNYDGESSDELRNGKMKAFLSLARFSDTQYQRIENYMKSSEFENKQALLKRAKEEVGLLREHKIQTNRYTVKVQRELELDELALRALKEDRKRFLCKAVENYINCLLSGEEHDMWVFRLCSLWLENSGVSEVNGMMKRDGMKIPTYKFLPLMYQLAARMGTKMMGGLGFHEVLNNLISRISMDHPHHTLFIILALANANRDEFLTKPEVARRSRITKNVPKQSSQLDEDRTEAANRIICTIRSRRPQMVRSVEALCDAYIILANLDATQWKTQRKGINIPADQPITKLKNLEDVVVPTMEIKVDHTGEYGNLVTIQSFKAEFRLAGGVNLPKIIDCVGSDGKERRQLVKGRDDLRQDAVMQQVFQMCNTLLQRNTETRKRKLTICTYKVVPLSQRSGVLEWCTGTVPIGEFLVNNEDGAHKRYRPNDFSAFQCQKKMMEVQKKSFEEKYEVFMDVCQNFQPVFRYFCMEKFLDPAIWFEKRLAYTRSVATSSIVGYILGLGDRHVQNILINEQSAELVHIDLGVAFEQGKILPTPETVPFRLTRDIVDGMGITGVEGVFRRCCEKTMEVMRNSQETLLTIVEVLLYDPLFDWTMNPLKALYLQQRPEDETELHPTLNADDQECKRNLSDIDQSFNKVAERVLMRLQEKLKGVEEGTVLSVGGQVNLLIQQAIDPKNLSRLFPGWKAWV
Series [3] deals with T2, DNA-PK (Homo sapiens, UniProt P78527). The series is described as follows: Biochemical inhibition of ATR and related kinases.
A further series has as its target mTOR (Homo sapiens, UniProt P42345). The series is described as follows: Biochemical inhibition of ATR and related kinases.
For a further series, the target named is PI3Kγ (Homo sapiens, UniProt P48736). The series is described as follows: Biochemical inhibition of ATR and related kinases.
PI3Kγ, sequence (P48736 whole entry, species assumed): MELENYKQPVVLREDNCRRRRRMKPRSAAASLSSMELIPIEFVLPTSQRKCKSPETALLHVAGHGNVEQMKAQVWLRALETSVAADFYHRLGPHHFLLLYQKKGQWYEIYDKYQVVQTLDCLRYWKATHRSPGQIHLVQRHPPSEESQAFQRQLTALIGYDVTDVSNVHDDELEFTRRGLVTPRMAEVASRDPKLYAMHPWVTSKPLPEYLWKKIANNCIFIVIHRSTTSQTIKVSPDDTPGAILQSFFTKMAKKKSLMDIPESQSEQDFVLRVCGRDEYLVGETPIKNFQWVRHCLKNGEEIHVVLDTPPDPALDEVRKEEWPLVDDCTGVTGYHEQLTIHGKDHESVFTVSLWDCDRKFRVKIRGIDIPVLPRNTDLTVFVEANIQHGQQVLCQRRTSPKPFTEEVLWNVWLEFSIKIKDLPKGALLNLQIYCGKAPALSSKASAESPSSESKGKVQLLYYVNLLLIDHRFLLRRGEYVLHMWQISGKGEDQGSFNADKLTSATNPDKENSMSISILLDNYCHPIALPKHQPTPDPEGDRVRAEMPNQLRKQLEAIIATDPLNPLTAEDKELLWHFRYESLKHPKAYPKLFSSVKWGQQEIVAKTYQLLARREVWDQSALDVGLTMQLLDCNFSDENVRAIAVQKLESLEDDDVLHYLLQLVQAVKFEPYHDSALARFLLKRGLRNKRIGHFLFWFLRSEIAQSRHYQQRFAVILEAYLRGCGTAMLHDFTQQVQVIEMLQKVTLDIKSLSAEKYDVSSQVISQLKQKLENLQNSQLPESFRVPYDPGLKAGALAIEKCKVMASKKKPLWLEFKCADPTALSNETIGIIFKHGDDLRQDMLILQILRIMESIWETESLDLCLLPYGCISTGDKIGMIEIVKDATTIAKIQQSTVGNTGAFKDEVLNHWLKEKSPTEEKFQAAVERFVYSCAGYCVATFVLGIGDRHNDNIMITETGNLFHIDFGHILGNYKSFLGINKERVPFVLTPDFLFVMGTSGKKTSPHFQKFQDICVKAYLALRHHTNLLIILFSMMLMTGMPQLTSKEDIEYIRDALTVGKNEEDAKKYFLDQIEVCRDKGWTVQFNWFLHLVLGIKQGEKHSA
The target in series [4] is T1, ATM. The series is described as follows: Cellular inhibition of ATR and related kinases. The format is cell-based.
The target of series [5] is T2, DNA-PK. In words: Cellular inhibition of ATR and related kinases. The format is cell-based.
The test system of another series is phospho-Ser345-Chk1. In words: Immunoblot for Chk1 phosphorylation. The conditions noted are these: VE-822 80 nM; gemcitabine 100 nM, XRT 6 Gy; PDAC cells. It is filed as cell-based. In a few lines: (§2)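 Lysates were taken 2 h post-XRT or 4 h post-gemcitabine, after cold PBS rinse, in reducing Triton lysis buffer. Phospho-Chk1 antibody was used at 1:1000; β-actin was the loading control.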
On the technique in general: In western blotting, separated proteins are transferred to a membrane and probed.

Series [6] has as its system ATM, Chk2 or DNA-PK phosphorylation. In words: Immunoblot for ATM/Chk2 and DNA-PK phosphorylation. The format is cell-based. Conditions: VE-822 80 nmol/L; XRT 6 Gy.
The subject of series [7] is PDAC cells (PSN-1, MiaPaCa-2, PancM). The series is described as follows: Clonogenic survival assay, pancreatic cancer cells. The format is cell-based.
The test system of series [8] is fibroblasts (HFL-1, MRC5). In words: Clonogenic survival assay, normal fibroblasts. The format is cell-based, human. The conditions noted are these: VE-822 80 nM.
Series [9] deals with phospho-Ser345-Chk1 in HFL-1 normal fibroblasts. In words: Phospho-Chk1. It is filed as cell-based, human. The conditions noted are these: VE-822 80 nM. The procedure, abridged:
as §2

The subject of series [10] is human dermal microvascular endothelial cells (HDMECs). The series is described as follows: Capillary tube formation. The conditions noted are these: VE-822 80 nM; XRT 6 Gy or gemcitabine 50 nM. The format is cell-based.
Series [11] concerns PSN-1 and MiaPaCa-2 cells. The series is described as follows: Analysis of γH2AX, 53BP1 and Rad51 foci. It is filed as cell-based.
For series [12], the system named is PSN-1 and MiaPaCa-2 cells. The series is described as follows: Cell-cycle assay. It is filed as cell-based.
For series [13], the system named is phospho-Ser-345-Chk1 in PSN-1 xenografts. The series is described as follows: Chk1 phosphorylation. It is filed as in vivo, mice. Conditions: VE-822 60 mg/kg d0, 1; gemcitabine 100 mg/kg d0; XRT 6 Gy d1; 2 h post-XRT.
For another series, the system named is MiaPaCa-2 xenografts. The series is described as follows: Tumor growth delay, MiaPaCa-2 xenografts. Conditions: experiment III. The format is in vivo, mice. In a few lines:
as §1

Series [14] in a line: Body weight of mice in growth delay experiments. It is filed as in vivo.
The test system of series [15] is small intestine (jejunum). In words: Intestinal damage after abdominal XRT. It is filed as in vivo, mice.
In series [16] the test system is γH2AX in PSN-1 tumor xenografts. In words: SPECT imaging of γH2AX in pancreatic tumor xenografts. The format is in vivo, mice. The procedure, abridged: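 111In-DTPA–anti-γH2AX-Tat was injected 2 h before radiation, and SPECT/CT was run at 24 h post-XRT. Tumor uptake came from volume-of-interest analysis as %ID/g; organs were then removed, weighed and counted.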

“Also recorded” adds a separate entry of the source. Bounds are passed on as bounds.

In the case of `Nc1ccn([C@@H]2O[C@H](CO)[C@@H](O)C2(F)F)c(=O)n1` [gemcitabine, reference compound], the “apoptosis, single agent” value with PSN-1 cells was “increased apoptosis slightly”. Moreover, the “tumor growth, gemcitabine alone” value in the series on PSN-1 xenografts (100 mg/kg i.p. day 0) is “did not alter tumor growth significantly; also recorded: does not itself lead to tumor growth delay”. Besides, the “tumor growth delay, gemcitabine + XRT vs gemcitabine” value with PSN-1 xenografts (experiment V, P<0.05) was “increased tumor growth delay compared with Gem0”. For the same compound, the “vessel density after gemcitabine” value in series [1] (growth delay experiment V) was “significantly reduced vessel density”.
Regarding `CNCc1ccc(-c2cc(-c3nc(-c4ccc(S(=O)(=O)C(C)C)cc4)cnc3N)on2)cc1` [VE-822], the Ki (commonly the dissociation constant of the complex between target and ligand, obtained from inhibition or displacement) on ATM [2] was 34 nM; on DNA-PK [3], greater than 4000 nM; on mTOR, greater than 1000 nM; at PI3Kγ, 220 nM. The IC50 – broadly, the midpoint of a concentration-inhibition curve – on ATM [4] is 2600 nM; against DNA-PK [5] it was 18100 nM. The “phospho-Ser345-Chk1 after gemcitabine, XRT or both” value with phospho-Ser345-Chk1 was “reduced phospho-Ser345-Chk1”. Besides, in [6], the “ATM, Chk2 or DNA-PK phosphorylation in response to radiation” value was “did not inhibit ATM, Chk2 or DNA-PK phosphorylation”. For the same compound, the “clonogenic survival of irradiated PDAC” value in [7] (VE-822 80 nM, 1 h before until 18 h post-XRT) is on record as “decreased survival of irradiated PDAC”. Besides, the “reduction of survival after chemoradiotherapy (triple combination)” value in series [7] (gemcitabine 10 or 5 nM 24 h, VE-822 80 nM, XRT 4 Gy) is reported as “dramatically more after chemoradiotherapy”. For the same compound, the “reduction of survival on adding VE-822 to gemcitabine” value in series [7] (gemcitabine 24 h, then VE-822 80 nM 18 h) was 2–3 fold. Also, the “clonogenic survival of normal fibroblasts after XRT or gemcitabine” value in [8] is recorded as “did not alter clonogenic survival of fibroblasts”. Besides, in series [9], the “phospho-Ser345-Chk1 after gemcitabine, XRT or chemoradiotherapy” value is given as “reduced phospho-Ser345-Chk1”. In series [10], the “tube formation after XRT or gemcitabine” value is listed as “did not modify tube formation”. In series [11] (VE-822 80 nM 1 h before XRT 6 Gy, 24 h post-XRT, vs XRT), the “residual γH2AX and 53BP1 foci” value was “increased XRT-induced residual γH2AX and 53BP1 foci”. Besides, the Rad51 foci entry in [11] (VE-822 80 nM pre-treatment, XRT 6 Gy, 6 h post-XRT) is reported as “decreased Rad51 foci after XRT”. In addition, in series [11] (VE-822 alone (data not shown)), the “γH2AX, 53BP1 or Rad51 foci, VE-822 alone” value is recorded as “no effect on γH2AX, 53BP1 or Rad51 foci”. In addition, the “XRT-enriched G2/M-phase-fraction” value in [12] (VE-822 80 nM + XRT 6 Gy) was “abrogated by co-treatment with VE-822”. Also, the “cell-cycle distribution, VE-822 alone” value in [12] (VE-822 80 nM, 12 h and 24 h) is recorded as “increased the G1-phase-fraction”. Moreover, the “gemcitabine-induced S-phase arrest” value in series [12] (gemcitabine 10 nM then VE-822 80 nM) is recorded as “not affected by VE-822”. Moreover, in the series with PSN-1 cells, the “apoptosis, single agent” value is reported as “little effect”. Besides, the “apoptosis, combinations of VE-822, XRT and/or gemcitabine” value with PSN-1 cells (VE-822 80 nM, XRT 6 Gy, gemcitabine 10 nM, strongest in triple combination) is “enhanced early and late apoptosis”. Further, the “phospho-Ser-345-Chk1 in xenografts after DNA-damaging agents” value in series [13] was “inhibited phospho-Ser-345-Chk1 in xenografts”. Further, the “tumor growth, VE-822 alone” value with PSN-1 xenografts (experiment I, 60 mg/kg days 0–5) was “no effect on tumor growth”. The “TV600 (time to 600 mm^3), XRT plus VE-822 vs XRT alone” value with PSN-1 xenografts (experiment I, 60 mg/kg for 6 or 4 days, 6 Gy day 1, P<0.001) was “more than doubled the TV600 of XRT alone”. Besides, the “tumor regrowth, VE-822 + fractionated XRT vs fractionated XRT” value in the series with PSN-1 xenografts (experiment II, 60 mg/kg days 0–5, 5 x 2 Gy days 1–5, P<0.001) is “significantly delayed regrowth compared with XRT1–5”. The “radiosensitisation (TV400) with intermittent dosing” value in the series with PSN-1 xenografts (experiment IV, 15, 30 and 60 mg/kg, days 0, 2 and 4, 6 Gy) is given as “dose-dependent radiosensitisation response”. Besides, the “tumor growth delay, gemcitabine + XRT + VE-822 vs gemcitabine + XRT” value in the series with PSN-1 xenografts (experiment V, P<0.001) was “substantially prolonged the tumor growth delay compared with the Gem0XRT1 group”. Further, the “tumor growth delay, VE-822 + XRT vs XRT” value with PSN-1 xenografts (experiment V, VE-822 60 mg/kg d1, 3, 5, XRT d1, P<0.05) is on record as “significantly longer compared with the XRT1 group”. Further, the “TV400, gemcitabine + VE-822 vs gemcitabine alone” value with PSN-1 xenografts (experiment V, gemcitabine 100 mg/kg d0, VE-822 60 mg/kg d1, 3, 5, P>0.05) is on record as “did not significantly increase TV400 compared with gemcitabine alone”. Further, the “tumor growth, VE-822 alone vs control” value in the series with MiaPaCa-2 xenografts (60 mg/kg days 0–5) was “no statistical change in tumor growth”. Further, the “tumors that regrew, VE-822 + XRT” value with MiaPaCa-2 xenografts (60 mg/kg days 0–5, 6 Gy day 1, n=4) is given as 2/4. The “TV600 of regrowing tumors, VE-822 + XRT vs XRT” value in the series with MiaPaCa-2 xenografts (two regrowing tumors, P<0.001) was “significantly longer than the TV600 for the XRT1 group”. Also, the body weight result in [14] (growth delay experiment I) is “No body weight loss”; in series [14] (growth delay experiment II) it was “no effects on body weight”; in series [14] (growth delay experiment III), “no weight loss”; in series [14] (growth delay experiment IV) it was “No weight loss”; in series [14] (growth delay experiment V), “no weight loss”. For the same compound, the “villus tip loss and villi length, VE-822 + XRT vs XRT alone” value in [15] (60 mg/kg days 0, 2, 4, 6 Gy day 0, day 5) is given as “did not increase villus tip loss or villi shortening”. Also, in [15] (abdominal XRT 6 Gy), the “body weight loss, combination vs XRT-only” value was “equivalent body weight loss”. In addition, the “vessel density, addition of VE-822 and/or XRT to gemcitabine” value in series [1] (growth delay experiment V) is reported as “did not alter vessel density significantly”. Besides, in series [1] (growth delay experiments I-III), the “vessel density, VE-822 alone or with XRT” value is on record as “did not alter vessel density”. Also, the “tumor uptake of 111In-DTPA–anti-γH2AX-Tat, VE-822 alone” value in [16] (60 mg/Kg days 0 and 1) is recorded as “no elevation in uptake”. In addition, the “tumor uptake of 111In-DTPA–anti-γH2AX-Tat, VE-822 plus XRT, higher compared with XRT” value in [16] (60 mg/Kg days 0 and 1, 6 Gy day 1, 24 h post-XRT, P<0.05) worked out at 44%.
